Read-outs that look alike come from different tables or passages of the source.
Columns and labels:
MM.1S cells [1] = test: MM.1S cell viability; assay type: cell-based, human
RKO cells = test: RKO cell viability; assay type: cell-based; conditions: Homo sapiens, 72 h, read-out: RKO IC50
RKO-E6 cells = test: RKO-E6 cell viability; assay type: cell-based, human
p53 in MM.1S cells = test: Time course of p53 levels in MM.1S cells; assay type: cell-based, human; conditions: for maximum increase of p53 above DMSO-treated cells: time course 2-24 h
Outline: (§1)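 MM.1S cells (RPMI 1640, 10% FBS, 1% L-glutamine) treated with test compound and sampled over a time course. Lysis in RIPA 30 min at 4°C, centrifugal clarification, BCA normalisation, reducing SDS-PAGE and immunoblot for p53 and p21. Chemiluminescent detection, densitometric band quantification; signal relative to DMSO-treated cells, mean ± standard deviation.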

p21 in MM.1S cells = test: Time course of p21 levels in MM.1S cells; assay type: cell-based, human; conditions: time course 2-24 h
Outline: as §1

MRC5 cells = test: MRC5 live-cell imaging; assay type: cell-based, human; conditions: 1 μM
Outline: (§2)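 IncuCyte S3 real-time growth, 4× objective: MRC5 (EMEM + 10% FBS, 4,000 cells/well) or MM.1S (RPMI 1640 + 10% FBS, 24,000 cells/well) seeded overnight, then exposed to test compound, idasanutlin or DMSO. Images every 6 h for 120 h from treatment start; growth expressed as phase object confluence.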

MM.1S cells [2] = test: MM.1S live-cell imaging; assay type: cell-based, human; conditions: 1 μM, 5 days
Outline: as §2

p53 WT cell lines [3] = conditions: read-out: IC50 in cellular viability assays of p53 WT cell lines; cited from earlier work
recombinant human USP7 = recombinant human USP7 (Homo sapiens, UniProt Q93009); test: In vitro USP7 activity assay; assay type: biochemical
recombinant human USP7, sequence (Q93009 whole entry): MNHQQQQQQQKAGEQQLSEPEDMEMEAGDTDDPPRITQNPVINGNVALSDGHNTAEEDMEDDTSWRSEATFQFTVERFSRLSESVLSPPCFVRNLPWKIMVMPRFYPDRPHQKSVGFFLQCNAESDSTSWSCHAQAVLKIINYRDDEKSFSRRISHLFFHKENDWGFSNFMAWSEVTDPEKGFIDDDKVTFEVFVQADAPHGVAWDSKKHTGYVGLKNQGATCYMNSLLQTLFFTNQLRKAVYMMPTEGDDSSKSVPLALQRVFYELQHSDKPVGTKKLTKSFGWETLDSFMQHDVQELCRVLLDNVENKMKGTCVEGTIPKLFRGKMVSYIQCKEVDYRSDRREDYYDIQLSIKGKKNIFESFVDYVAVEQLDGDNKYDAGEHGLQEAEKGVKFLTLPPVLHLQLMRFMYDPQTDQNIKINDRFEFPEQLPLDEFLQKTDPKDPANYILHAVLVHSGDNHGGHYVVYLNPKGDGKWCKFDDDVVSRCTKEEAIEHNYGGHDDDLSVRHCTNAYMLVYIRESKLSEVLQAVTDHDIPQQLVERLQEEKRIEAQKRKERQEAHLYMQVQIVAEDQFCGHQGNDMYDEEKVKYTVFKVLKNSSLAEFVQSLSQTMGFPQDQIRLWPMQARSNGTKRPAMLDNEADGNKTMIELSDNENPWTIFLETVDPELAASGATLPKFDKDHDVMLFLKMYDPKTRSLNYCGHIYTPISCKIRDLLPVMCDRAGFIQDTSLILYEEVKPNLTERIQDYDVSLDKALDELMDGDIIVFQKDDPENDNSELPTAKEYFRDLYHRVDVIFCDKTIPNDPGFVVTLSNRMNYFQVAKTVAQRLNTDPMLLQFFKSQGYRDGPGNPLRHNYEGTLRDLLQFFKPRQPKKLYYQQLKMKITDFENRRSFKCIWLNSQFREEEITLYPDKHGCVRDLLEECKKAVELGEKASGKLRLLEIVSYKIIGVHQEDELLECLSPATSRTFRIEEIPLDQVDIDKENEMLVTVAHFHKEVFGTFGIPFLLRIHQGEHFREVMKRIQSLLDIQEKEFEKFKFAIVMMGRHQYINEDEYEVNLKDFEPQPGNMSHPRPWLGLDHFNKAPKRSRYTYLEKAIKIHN
Outline: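 Test compound, 4-fold 10-point series from 2.5 µM top, pre-incubated 30 min at room temperature with 167 pM Sf21-baculovirus-expressed human USP7 in 20 mM HEPES pH 7.3, 150 mM NaCl, 1 mM TCEP, 125 µg/mL BSA, 0.4% DMSO. Ubiquitin-rhodamine added to 160 nM final; reaction 90 min at room temperature, acetic acid stop. Fluorescence 485/520 nm. % inhibition vs DMSO and no-enzyme controls; IC50 from curve fit; triplicate.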

[4] = system: p53 levels in MM.1S cells; test: Meso Scale Discovery total p53 assay in MM.1S cells; assay type: cell-based; conditions: Homo sapiens, MM1.S, 4 h, read-out: MM.1S p53 EC50
Outline: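 MM.1S cells plated at 1×10⁶/well overnight, then exposed 4 h to test compound, 4-fold 9-point series spanning 20 µM to 0.0003 µM, or DMSO (0.1% final). Total p53 in whole-cell lysate measured by Meso Scale Discovery immunoassay kit. p53 signal plotted against concentration and fitted for EC50.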

[5] = system: 44 DUBs (DUBprofiler panel); test: DUB selectivity profiling; assay type: biochemical; conditions: 10 μM compound
p53 WT cell lines [6] = test: Cellular viability assays of p53 WT cell lines; assay type: cell-based; conditions: read-out: IC50 in cellular viability assays of p53 WT cell lines
MM.1S tumors = test: MM.1S cell-line-derived xenograft mouse model; assay type: in vivo
Outline: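 Female CB-17 SCID mice (6-9 wk, 18-23 g) implanted s.c. in right flank with 5×10⁶ MM.1S cells in PBS/Matrigel 50/50. Randomised at mean tumour ~105 mm³; test compound by oral gavage; tumour and body weight measured twice weekly. Final-day urine at three intervals, diluted 1:50, mouse MIC-1 ELISA (OD450 minus OD570, standard curve). Tumours harvested 2 h post last dose, RIPA-homogenised, p53/p21 Western blot.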

MV4-11 tumors = test: MV4-11 cell-line-derived xenograft mouse model; assay type: in vivo; conditions: for tumor growth inhibition: MV4-11 tumors, oral, 24 days
Outline: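 Female CB-17 SCID mice (6-9 wk, 18-23 g) implanted s.c. in right flank with 10×10⁶ MV4-11 cells in PBS/Matrigel 50/50. Oral gavage dosing; tumour and body weight twice weekly. Final-day urine collected at three intervals, diluted 1:50, mouse MIC-1 ELISA (OD450 minus OD570, standard curve). Tumours removed 4 h after last dose, RIPA-homogenised, p53 and p21 by Western blot.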

MCL1 in OCI-AML3 cells = test: MCL1 levels in OCI-AML3 cells; assay type: cell-based, human; conditions: OCI-AML3, 1 μM each, 4 h, Western blot
Outline: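 OCI-AML-3 cells (RPMI 1640 + 20% FBS) exposed to test compound, venetoclax, or both co-dosed; sampled 4 h post treatment. RIPA lysis 30 min at 4°C, centrifugal clarification, BCA protein assay, reducing SDS-PAGE, immunoblot with extended-duration chemiluminescent substrate; bands quantified by densitometry. Mean ± standard deviation.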

[7] = MM.1S CDX, 2 h post final dose, Western blot
[8] = MV4-11 CDX, 4 h post final dose, Western blot

## COc1cc(C(=O)O)ccc1NC(=O)[C@@H]1N[C@@H](CC(C)(C)C)[C@](C#N)(c2ccc(Cl)cc2F)[C@H]1c1cccc(Cl)c1F [Idasanutlin, reference compound]
MM.1S cells [1]; three days, CTG
  inhibition of MM1.S cell viability compared with FX1-5303: equipotently
RKO cells
  IC50: 170 nM
RKO-E6 cells
  shift of IC50 in RKO-E6 cells relative to the parental RKO cell line: over 50 fold
p53 in MM.1S cells
  p53 elevation after 24h of treatment: approximately 14 fold
  maximum increase of p53 above DMSO-treated cells: approximately 20 fold
p21 in MM.1S cells
  maximum increase of p21 above DMSO-treated cells: ~80 fold
MRC5 cells
  increase in cell confluency over the 5-day time course: less than 10%
MM.1S cells [2]
  growth of the MM.1S cancer cell line: fully inhibited growth

## CC(=O)c1cc([N+](=O)[O-])c(Sc2ccc(F)cc2F)s1 [P22077]
p53 WT cell lines [3]
  IC50: > 1000 nM

## O=C1CCC(=O)N1Cc1cc2nccc(-c3cc(Cl)cc4c3N([C@@H]3CNC5(CCC5)C3)CCC4)c2s1 [FX1-5303, (S)-1-((7-(6-chloro-1-(5-azaspiro[3.4]octan-7-yl)-1,2,3,4-tetrahydroquinolin-8-yl)thieno[3,2-b]pyridin-2-yl)methyl)pyrrolidine-2,5-dione]
Recombinant human USP7
  IC50: 0.29 nM
[4]
  EC50: 5.6 nM
MM.1S cells [1]; Homo sapiens, MM1.S, 72 h, read-out: MM.1S viability IC50
  IC50: 15 nM
RKO cells
  IC50: 3400 nM
RKO-E6 cells
  shift of IC50 in RKO-E6 cells relative to the parental RKO cell line: essentially unchanged
[5]
  inhibition in a panel of 44 DUBs: only USP7 was inhibited
p53 in MM.1S cells
  time of peak p53 levels after treatment: 2 to 6 h
  p53 elevation after 24h of treatment: returns nearly to basal levels
  maximum increase of p53 above DMSO-treated cells: approximately 3 fold
p21 in MM.1S cells
  maximum increase of p21 above DMSO-treated cells: ~6 fold
MRC5 cells
  increase in cell confluency over the 5-day time course: increased monotonically
MM.1S cells [2]
  growth of the MM.1S cancer cell line: fully inhibited growth
p53 WT cell lines [6]
  IC50: < 50 nM
MM.1S tumors; [7]
  p21 levels in tumors vs untreated mice: significantly higher
  p53 levels in tumors: elevated
MM.1S tumors; MM.1S CDX, day 24, three time periods, ELISA
  MIC-1 in urine: elevated levels
MM.1S tumors; MM.1S and MV4-11 CDX mouse models, oral dosing
  tolerability: generally well-tolerated
MM.1S tumors; MM.1S tumors, 30 mg/kg twice daily, oral, 24 days
  tumor growth inhibition: 95%
MV4-11 tumors; [8]
  p21 levels in tumors vs untreated mice: significantly higher
  p53 levels in tumors: elevated
MV4-11 tumors; MV4-11 CDX, day 24, three time periods, ELISA
  MIC-1 in urine: elevated levels
MV4-11 tumors; 30 mg/kg twice daily
  tumor growth inhibition: 68%
MV4-11 tumors; 40 mg/kg twice daily
  tumor growth inhibition: 72%

## CC1(C)CCC(CN2CCN(c3ccc(C(=O)NS(=O)(=O)c4ccc(NCC5CCOCC5)c([N+](=O)[O-])c4)c(Oc4cnc5[nH]ccc5c4)c3)CC2)=C(c2ccc(Cl)cc2)C1 [Venetoclax]
MCL1 in OCI-AML3 cells
  effect on MCL1 levels: increase in MCL1 levels

Reference: PMC11059122 (iScience, 2024)
